Activity calls are given as the source filed them. The calls are words filed in the database; no cut-off is given here.

Assay [1] concerns K562. Put plainly: Apoptotic activity against human K562 cell line at 10 uM after 24 hrs. The format is functional. In short, it runs like this: (§1)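 K562 cells exposed at 10 µM for 8, 16, 24 and 48 h, run alongside imatinib reference and untreated control cells. Result is % apoptosis as mean ± SD of triplicate experiments. Morphology (chromatin condensation, micronuclei, vacuolization) checked by electron microscopy.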

Assay [2] relates to K562. The experiment in a line: Apoptotic activity against human K562 cell line at 10 uM after 16 hrs. Format: functional. The method, boiled down: as §1
Assay [3] relates to K562. The experiment in a line: Apoptotic activity against human K562 cell line at 10 uM after 48 hrs. Format: functional. In short, it runs like this: as §1
In assay [4] the test system is K562. The experiment in a line: Apoptotic activity against human K562 cell line at 10 uM after 8 hrs. The format is functional. The method, boiled down:
as §1

Assay [5] is filed under the species Homo sapiens. Put plainly: Apoptotic activity against peripheral blood cells of CML affected human (27-83 yrs) at onset phase at 10 uM after 48 hrs. Format: functional. In short, it runs like this:
(§2)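 Bone marrow or peripheral blood cells harvested from 12 consecutive CML patients at onset. Cells cultured in vitro and treated at 10 µM for 24 and 48 h. Read-out by DNA fragmentation assay as % apoptosis.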

The species named for assay [6] is Homo sapiens. Put plainly: Apoptotic activity against peripheral blood cells of CML affected human (27-83 yrs) at onset phase at 10 uM after 24 hrs. Format: functional. In short, it runs like this:
as §2

For assay [7], the species on record is Homo sapiens. Put plainly: Apoptotic activity against peripheral blood cells of imatinib-resistant CML affected human (38-70 yrs) at blast crisis phase at 10 uM after 48 hrs. The format is functional. The method, boiled down: (§3)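 Peripheral blood cells taken from 2 CML patients in blast crisis that evolved under imatinib treatment. Cells cultured in vitro and exposed at 10 µM for 24 and 48 h. Apoptosis scored as % by DNA fragmentation assay.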

Assay [8] relates to K562. Put plainly: Decrease in procaspase 8 expression in human K562 cells by Western blot. Format: functional, cell-based. In short, it runs like this:
(§4)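 Lysates of treated K562 cells taken after 24 h. Procaspase-8 and procaspase-9 immunoreactive bands assessed by Western blot.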
Background: In western blotting, separated proteins are transferred to a membrane and probed.

Assay [9] deals with K562. Put plainly: BCR-ABL inactivation-independent inhibition of […]-induced apoptosis in human K562 cell at 10 uM by Western blot. The format is functional, cell-based.
For assay [10], the species on record is Homo sapiens. The experiment in a line: Apoptotic activity against peripheral blood cells of imatinib-resistant CML affected human (38-70 yrs) at blast crisis phase at 10 uM after 24 hrs. Format: functional. In short, it runs like this: as §3
Assay [11] relates to K562. Put plainly: Decrease in procaspase 9 expression in human K562 cells by Western blot. Format: functional, cell-based. The method, boiled down: as §4

On to `CCOC(=O)[C@H]1c2cccn2S(=O)(=O)c2ccccc2N1C(=O)c1ccc(C)cc1`, for which the Activity in the assay with K562 [1] is 67.6%; with K562 [2], 57.8%; with K562 [3] it was 81.8%; in the assay on K562 [4] it was 33.1%.
`CCOC(=O)[C@H]1Nc2ccccc2S(=O)(=O)n2cccc21`: the Activity in the assay on K562 [1] amounted to 69%; with K562 [2], 53.8%; with K562 [3], 86.2%; in the assay on K562 [4], 26.6%.
For `CCOC(=O)[C@@H]1c2cccn2S(=O)(=O)c2ccccc2N1C(=O)c1ccc(C)cc1`, in that order: 71.6%, 63%, 86.2% and 38%.
As for `CCOC(=O)[C@@H]1Nc2ccccc2S(=O)(=O)n2cccc21`, the Activity in the assay with K562 [1] is reported as 63.2%; in the assay with K562 [2], 48.4%; with K562 [3] it was 80.3%; in the assay with K562 [4], 20.5%.
In the case of `CCOC(=O)C1c2cccn2S(=O)(=O)c2ccccc2N1C(=O)c1ccccc1` (racemic), the Activity was 80% with K562 [1], 66.6% in the assay with K562 [2], 89.6% in the assay with K562 [3] and 45% with K562 [4].
In the same order, the values of `CCOC(=O)C1c2cccn2S(=O)(=O)c2ccccc2N1C(=O)c1ccc(Cl)cc1` (racemic) are 79.7%, 67%, 91.7% and 44.3%.
Take `O=S1(=O)c2ccccc2NC(CO)c2cccn21` (racemic): the Activity was found to be 19.6% with K562 [1], 19.3% in the assay with K562 [2], 23% with K562 [3] and 5.3% in the assay on K562 [4].
As to `CCOC(=O)CC1c2cccn2S(=O)(=O)c2ccccc2N1C(=O)c1ccc(C)cc1` (racemic), the Activity with K562 [1] is 74.3%; in the assay with K562 [2] it was 67.6%; in the assay on K562 [3] it was 87.6%; with K562 [4] it was 45%.
In the same order, the values of `O=C(O)CC1Nc2ccccc2S(=O)(=O)n2cccc21` (racemic) are 6.4%, 5.5%, 6.1% and 4.5%.
In the same order, the values of `CCOC(=O)CC1c2cccn2S(=O)(=O)c2ccccc2N1C(=O)c1ccc(F)cc1` (racemic) are 79%, 66.3%, 90.7% and 44.6%.
For `CCOC(=O)CC1c2cccn2S(=O)(=O)c2ccccc2N1C(=O)c1cccc2ccccc12` (racemic), in that order: 80%, 69%, 92.6% and 47%.
For `CCOC(=O)CC1c2cccn2S(=O)(=O)c2ccccc2N1C(=O)c1ccc(Cl)cc1` (racemic), the Activity with K562 [1] was 78%; with K562 [2], 65.5%; with K562 [3], 90%; in the assay on K562 [4], 43%.
For `CCOC(=O)CC1c2cccn2S(=O)(=O)c2ccccc2N1C(=O)c1ccccc1` (racemic), in that order: 79.5%, 68%, 92.3% and 45.3%.
Turning to `O=C(O)C1Nc2ccccc2S(=O)(=O)n2cccc21` (racemic), the Activity in the assay on K562 [1] came to 6.8%; with K562 [2] it was 5.7%; with K562 [3] it was 6.2%; with K562 [4], 4.8%.
For `CCOC(=O)CC1Nc2ccccc2S(=O)(=O)n2cccc21` (racemic), in that order: 72%, 53%, 88.3% and 29.3%.
As for `CCOC(=O)C1c2cccn2S(=O)(=O)c2ccccc2N1C(=O)c1ccc(C)cc1` (racemic), the Activity worked out at 78% in the assay filed under Homo sapiens [5]; 55% in the assay listed under Homo sapiens [6]; 79.6% in the assay with K562 [1]; 78% in the assay filed under Homo sapiens [7]; 67.6% in the assay with K562 [2]; 91.7% in the assay with K562 [3]. Also, the Activity was 45.6% in the assay on K562 [4] and 55% in the assay filed under Homo sapiens [10]. Further, the outcome with K562 [8] was inactive. Moreover, in the assay on K562 [9], the result was Active.
For the molecule `CCOC(=O)C1c2cccn2S(=O)(=O)c2ccccc2N1C(=O)c1ccc(F)cc1` (racemic), the Activity amounted to 81% with K562 [1], 67.6% in the assay with K562 [2], 92% in the assay with K562 [3] and 45.3% in the assay on K562 [4].
Turning to `CCOC(=O)C1c2cccn2S(=O)(=O)c2ccccc2N1C(=O)c1cccc2ccccc12` (racemic), the Activity in the assay with K562 [1] is given as 77%; in the assay on K562 [2], 66%; with K562 [3], 87.6%; in the assay with K562 [4], 43.7%.
Regarding `CCOC(=O)C1Nc2ccccc2S(=O)(=O)n2cccc21` (racemic), the Activity came to 70% in the assay listed under Homo sapiens [5]; 50% in the assay filed under Homo sapiens [6]; 76.3% in the assay with K562 [1]; 60% in the assay listed under Homo sapiens [7]; 61.3% in the assay with K562 [2]; 89.7% in the assay on K562 [3]. The Activity is given as 34% in the assay on K562 [4] and 40% in the assay listed under Homo sapiens [10]. Further, the outcome in the assay on K562 [11] was inactive. For the same molecule, the outcome in the assay on K562 [8] and in the assay on K562 [9] was Active.
Consider `Cc1ccc(NC(=O)c2ccc(CN3CCN(C)CC3)cc2)cc1Nc1nccc(-c2cccnc2)n1` [IMATINIB], for which the Activity is 71% in the assay with K562 [1], 70% with K562 [2], 71.2% with K562 [3] and 66.7% in the assay on K562 [4].

Values taken from ChEMBL document CHEMBL1149345, “Pyrrolo[1,2-b][1,2,5]benzothiadiazepines (PBTDs): A new class of agents with high apoptotic activity in chronic myelogenous leukemia K562 cells and in cells from patients at onset and who were imatinib-resistant” (2006).
